Measurements taken from ChEMBL document CHEMBL1649446, “Comparative antipneumococcal activities of sulopenem and other drugs” (2009).
≈ marks a conversion by molar mass, not a printed value.

Key:
Type in all cases: functional
[1] = system: Streptococcus pneumoniae; test: Antimicrobial activity against Streptococcus pneumoniae isolate 3587 by agar dilution method
[2] = system: Streptococcus pneumoniae; test: Antimicrobial activity against Streptococcus pneumoniae 1 by time-kill analysis
Method in brief: (§1)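 Time-kill in cation-adjusted Mueller-Hinton broth with 5% lysed horse blood; inocula 5 × 105 to 5 × 10^6 CFU/ml; drugs at MIC, 2× and 4× MIC; 35°C shaking water bath; viable counts at 0, 3, 6, 12 and 24 h. Bactericidal if ≥3 log10 CFU/ml (99.9%) reduction from original inoculum; 90% and 99% killing also scored.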

[3] = system: Streptococcus pneumoniae; test: Antimicrobial activity against Streptococcus pneumoniae 19A by agar dilution method
Method in brief: (§2)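 Agar dilution MIC on Mueller-Hinton agar with 5% sheep blood, inocula 10^4 CFU/spot; amoxicillin-clavulanate combined 1:2; S. pneumoniae ATCC 49619 quality control each run.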

[4] = system: Streptococcus pneumoniae; test: Antimicrobial activity against Streptococcus pneumoniae isolate 1055 by agar dilution method
[5] = system: Streptococcus pneumoniae; test: Antimicrobial activity against Streptococcus pneumoniae 9 by time-kill analysis; method in brief: as §1
[6] = system: Streptococcus pneumoniae; test: Antimicrobial activity against Streptococcus pneumoniae isolate 2688 by agar dilution method; method in brief: as §2
[7] = system: Streptococcus pneumoniae; test: Antimicrobial activity against Streptococcus pneumoniae isolate 3263 by agar dilution method
[8] = system: Streptococcus pneumoniae; test: Antimicrobial activity against penicillin-susceptible Streptococcus pneumoniae by agar dilution method
[9] = system: Streptococcus pneumoniae; test: Antimicrobial activity against Streptococcus pneumoniae isolate 37 by agar dilution method; method in brief: as §2
[10] = system: Streptococcus pneumoniae; test: Antimicrobial activity against Streptococcus pneumoniae 6 by time-kill analysis
Method in brief: as §1, with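 “12,” for “12 and”, “=” for “if”, “drop” for “reduction”, “90%/99%/99.9%” for “90% and 99%”, “scored per strain.” for “also scored.”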

[11] = system: Streptococcus pneumoniae; test: Antimicrobial activity against Streptococcus pneumoniae isolate 2880 by agar dilution method; method in brief: as §2
[12] = system: Streptococcus pneumoniae; test: Antimicrobial activity against Streptococcus pneumoniae isolate 1384 by agar dilution method; method in brief: as §2
[13] = system: Streptococcus pneumoniae; test: Antimicrobial activity against Streptococcus pneumoniae isolate 2874 by agar dilution method; method in brief: as §2
[14] = system: Streptococcus pneumoniae; test: Antimicrobial activity against Streptococcus pneumoniae isolate 1394 by agar dilution method
[15] = system: Streptococcus pneumoniae; test: Antimicrobial activity against Streptococcus pneumoniae isolate 1424 by agar dilution method; method in brief: as §2
[16] = system: Streptococcus pneumoniae; test: Antimicrobial activity against Streptococcus pneumoniae isolate 2617 by agar dilution method; method in brief: as §2
[17] = system: Streptococcus pneumoniae; test: Antimicrobial activity against Streptococcus pneumoniae isolate 3260 by agar dilution method
[18] = system: Streptococcus pneumoniae; test: Antimicrobial activity against Streptococcus pneumoniae 12 by time-kill analysis
Method in brief: as §1, with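 “12,” for “12 and”, “=” for “if”, “drop” for “reduction”, “90%/99%/99.9%” for “90% and 99%”, “scored per strain.” for “also scored.”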

[19] = system: Streptococcus pneumoniae; test: Antimicrobial activity against Streptococcus pneumoniae 7 by time-kill analysis
Method in brief: as §1, with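 “12,” for “12 and”, “=” for “if”, “drop” for “reduction”, “90%/99%/99.9%” for “90% and 99%”, “scored per strain.” for “also scored.”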

[20] = system: Streptococcus pneumoniae; test: Antimicrobial activity against Streptococcus pneumoniae 3 by time-kill analysis
Method in brief: as §1, with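 “12,” for “12 and”, “=” for “if”, “drop” for “reduction”, “90%/99%/99.9%” for “90% and 99%”, “scored per strain.” for “also scored.”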

[21] = system: Streptococcus pneumoniae; test: Antimicrobial activity against Streptococcus pneumoniae isolate 3282 by agar dilution method
[22] = system: Streptococcus pneumoniae; test: Antimicrobial activity against penicillin-intermediate Streptococcus pneumoniae by agar dilution method
[23] = system: Streptococcus pneumoniae; test: Antimicrobial activity against Streptococcus pneumoniae isolate 3346 by agar dilution method
[24] = system: Streptococcus pneumoniae; test: Antimicrobial activity against Streptococcus pneumoniae isolate 3791 by agar dilution method; method in brief: as §2
[25] = system: Streptococcus pneumoniae; test: Antimicrobial activity against Streptococcus pneumoniae isolate 3681 by agar dilution method; method in brief: as §2
[26] = system: Streptococcus pneumoniae; test: Antimicrobial activity against Streptococcus pneumoniae isolate 4755 by agar dilution method; method in brief: as §2
[27] = system: Streptococcus pneumoniae; test: Antimicrobial activity against Streptococcus pneumoniae isolate 1146 by agar dilution method; method in brief: as §2
[28] = system: Streptococcus pneumoniae; test: Antimicrobial activity against Streptococcus pneumoniae isolate 24 by agar dilution method
[29] = system: Streptococcus pneumoniae; test: Antimicrobial activity against Streptococcus pneumoniae isolate 3455 by agar dilution method
[30] = system: Streptococcus pneumoniae; test: Antimicrobial activity against Streptococcus pneumoniae isolate 4747 by agar dilution method; method in brief: as §2
[31] = system: Streptococcus pneumoniae; test: Antimicrobial activity against Streptococcus pneumoniae 5 by time-kill analysis; method in brief: as §1
[32] = system: Streptococcus pneumoniae; test: Antimicrobial activity against Streptococcus pneumoniae 8 by time-kill analysis
Method in brief: as §1, with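 “12,” for “12 and”, “=” for “if”, “drop” for “reduction”, “90%/99%/99.9%” for “90% and 99%”, “scored per strain.” for “also scored.”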

[33] = system: Streptococcus pneumoniae; test: Antimicrobial activity against Streptococcus pneumoniae isolate 33 by agar dilution method; method in brief: as §2
[34] = system: Streptococcus pneumoniae; test: Antimicrobial activity against Streptococcus pneumoniae isolate 3481 by agar dilution method; method in brief: as §2
[35] = system: Streptococcus pneumoniae; test: Antimicrobial activity against Streptococcus pneumoniae isolate 1564 by agar dilution method
[36] = system: Streptococcus pneumoniae; test: Antimicrobial activity against Streptococcus pneumoniae isolate 2686 by agar dilution method; method in brief: as §2
[37] = system: Streptococcus pneumoniae; test: Antimicrobial activity against Streptococcus pneumoniae isolate 3458 by agar dilution method
[38] = system: Streptococcus pneumoniae; test: Antimicrobial activity against Streptococcus pneumoniae isolate 3275 by agar dilution method; method in brief: as §2
[39] = system: Streptococcus pneumoniae; test: Antimicrobial activity against Streptococcus pneumoniae isolate 1397 by agar dilution method; method in brief: as §2
[40] = system: Streptococcus pneumoniae; test: Antimicrobial activity against Streptococcus pneumoniae 4 by time-kill analysis
Method in brief: as §1, with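 “12,” for “12 and”, “=” for “if”, “drop” for “reduction”, “90%/99%/99.9%” for “90% and 99%”, “scored per strain.” for “also scored.”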

[41] = system: Streptococcus pneumoniae; test: Antimicrobial activity against Streptococcus pneumoniae isolate 3374 by agar dilution method; method in brief: as §2
[42] = system: Streptococcus pneumoniae; test: Antimicrobial activity against Streptococcus pneumoniae 10 by time-kill analysis
Method in brief: as §1, with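 “12,” for “12 and”, “=” for “if”, “drop” for “reduction”, “90%/99%/99.9%” for “90% and 99%”, “scored per strain.” for “also scored.”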

[43] = system: Streptococcus pneumoniae; test: Antimicrobial activity against Streptococcus pneumoniae isolate 1147 by agar dilution method; method in brief: as §2
[44] = system: Streptococcus pneumoniae; test: Antimicrobial activity against Streptococcus pneumoniae 11 by time-kill analysis
Method in brief: as §1, with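 “12,” for “12 and”, “=” for “if”, “drop” for “reduction”, “90%/99%/99.9%” for “90% and 99%”, “scored per strain.” for “also scored.”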

[45] = system: Streptococcus pneumoniae; test: Antimicrobial activity against penicillin-resistant Streptococcus pneumoniae by agar dilution method; method in brief: as §2
[46] = system: Streptococcus pneumoniae; test: Antimicrobial activity against Streptococcus pneumoniae isolate 3412 by agar dilution method; method in brief: as §2
[47] = system: Streptococcus pneumoniae; test: Antimicrobial activity against Streptococcus pneumoniae 2 by time-kill analysis
Method in brief: as §1, with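 “12,” for “12 and”, “=” for “if”, “drop” for “reduction”, “90%/99%/99.9%” for “90% and 99%”, “scored per strain.” for “also scored.”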

In the case of C[C@@H](O)[C@H]1C(=O)N2C(C(=O)O)=C(S[C@H]3CC[S@@+]([O-])C3)S[C@H]12 [SULOPENEM], the MIC [1] is reported as 0.25 µg/mL (≈ 0.715 µM), the MIC [2] is reported as 0.008 µg/mL (≈ 0.0229 µM) and the MIC50 [3] is reported as 1 µg/mL (≈ 2.86 µM). For the same compound, the MIC90 [3] was 2 µg/mL (≈ 5.72 µM), the MIC [4] was 0.25 µg/mL (≈ 0.715 µM) and the MIC [5] was 0.12 µg/mL (≈ 0.343 µM). The MIC [6] was 1 µg/mL (≈ 2.86 µM), the MIC [7] was 0.25 µg/mL (≈ 0.715 µM) and the MIC50 [8] was 0.008 µg/mL (≈ 0.0229 µM). For the same compound, the MIC90 [8] was 0.016 µg/mL (≈ 0.0458 µM), the MIC [9] was 1 µg/mL (≈ 2.86 µM) and the MIC [10] was 0.12 µg/mL (≈ 0.343 µM). It also gave an MIC [11] of 0.5 µg/mL (≈ 1.43 µM), an MIC [12] of 0.25 µg/mL (≈ 0.715 µM) and an MIC [13] of 1 µg/mL (≈ 2.86 µM). It also gave an MIC [14] of 0.5 µg/mL (≈ 1.43 µM), an MIC [15] of 0.5 µg/mL (≈ 1.43 µM) and an MIC [16] of 0.25 µg/mL (≈ 0.715 µM). For the same compound, the MIC [17] was 0.5 µg/mL (≈ 1.43 µM), the MIC [18] was 0.5 µg/mL (≈ 1.43 µM) and the MIC [19] was 1 µg/mL (≈ 2.86 µM). It also gave an MIC [20] of 0.12 µg/mL (≈ 0.343 µM), an MIC [21] of 0.5 µg/mL (≈ 1.43 µM) and an MIC50 [22] of 0.06 µg/mL (≈ 0.172 µM). It also gave an MIC90 [22] of 0.25 µg/mL (≈ 0.715 µM), an MIC [23] of 0.5 µg/mL (≈ 1.43 µM) and an MIC [24] of 0.25 µg/mL (≈ 0.715 µM). For the same compound, the MIC [25] was 0.25 µg/mL (≈ 0.715 µM), the MIC [26] was 0.5 µg/mL (≈ 1.43 µM) and the MIC [27] was 1 µg/mL (≈ 2.86 µM). It also gave an MIC [28] of 0.5 µg/mL (≈ 1.43 µM), an MIC [29] of 1 µg/mL (≈ 2.86 µM) and an MIC [30] of 0.25 µg/mL (≈ 0.715 µM). It also gave an MIC [31] of 1 µg/mL (≈ 2.86 µM), an MIC [32] of 1 µg/mL (≈ 2.86 µM) and an MIC [33] of 1 µg/mL (≈ 2.86 µM). The MIC [34] was 0.25 µg/mL (≈ 0.715 µM), the MIC [35] was 0.5 µg/mL (≈ 1.43 µM) and the MIC [36] was 1 µg/mL (≈ 2.86 µM). For the same compound, the MIC [37] was 1 µg/mL (≈ 2.86 µM), the MIC [38] was 0.125 µg/mL (≈ 0.358 µM) and the MIC [39] was 0.5 µg/mL (≈ 1.43 µM). For the same compound, the MIC [40] was 0.5 µg/mL (≈ 1.43 µM), the MIC [41] was 0.25 µg/mL (≈ 0.715 µM) and the MIC [42] was 0.06 µg/mL (≈ 0.172 µM). The MIC [43] was 1 µg/mL (≈ 2.86 µM), the MIC [44] was 1 µg/mL (≈ 2.86 µM) and the MIC50 [45] was 0.25 µg/mL (≈ 0.715 µM). It also gave an MIC90 [45] of 0.5 µg/mL (≈ 1.43 µM), an MIC [46] of 0.125 µg/mL (≈ 0.358 µM) and an MIC [47] of 0.008 µg/mL (≈ 0.0229 µM).
